For assay [1], the target named is T1, Rho I189P (Bos taurus, UniProt P02699, I189P). As to the kind of experiment: Trp-based FRET assay, 11CR entry kinetics. The format is binding, bovine. The settings on record: I189P vs I189, TM5 single vs TM5/I189P double mutants, kon Trp. The essentials:
(§1)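 Mutant bovine opsin is expressed in HEK293F cells, regenerated with 5 μm 11CR overnight at 4°C, then 1D4-immunopurified in DDM and C9-peptide eluted. Receptor at 0.25–0.30 μm is diluted into 1% POPC/1% CHAPS bicelles, pH 6.0, stirred in a temperature-controlled cuvette, with 11CR at 0.5–30 μm final. Trp quenching (ex 295, em 330 nm) is fitted pseudo-first-order; k2 = kobs/[retinal]. Data are mean ± STD of ≥3 trials.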

The target of assay [2] is Rho A269W (Bos taurus, UniProt P02699, A269W). Nature of the assay: regeneration with 11CR. The format is binding, bovine. Conditions: expressed at very low level.
For assay [3], the target named is S144-Alexa488 Rho F212A (Bos taurus, UniProt P02699, F212A/S144F). As to the kind of experiment: Alexa488-based FRET assay, 11CR entry kinetics. It counts as binding, bovine. The settings on record: F212A vs wt; Eyring plot. The essentials: (§2)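 Bovine opsin bearing S144azF is expressed in HEK293F cells with 1 mm azF for 96 h and regenerated with 11CR. It is purified by 1D4 immunopurification in DDM and labelled on resin with 50 μm Alexa488-DIBO for 18 h at 25°C. Labelled receptor (5–50 nm) sits in 1% POPC/1% CHAPS bicelles, pH 6.0, with 0.5–30 μm 11CR. Fluorescence (ex 488, em 520 nm) decay gives kobs; kon = kobs/[retinal], measured across temperatures for Eyring plots; mean ± STD.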

The test system of assay [4] is opsin. The settings on record: 11CR binding with opsin; ref Tian et al., 2017a; cited from earlier work.
For assay [5], the target named is Rho A269Y (Bos taurus, UniProt P02699, A269Y). As to the kind of experiment: regeneration with 11CR. The format is binding, bovine. The settings on record: 11CR 15 μM, over 48 h.
Assay [6] has as its target T2, Rho T94I (Bos taurus, UniProt P02699, T94I). As to the kind of experiment: Trp-based FRET assay, 11CR entry kinetics. It counts as binding, bovine. The essentials: as §1
In assay [7] the target is Rho F212W (Bos taurus, UniProt P02699, F212W). As to the kind of experiment: Trp-based FRET assay, 11CR entry kinetics. It counts as binding, bovine. The essentials:
as §1

The target in assay [8] is S144-Alexa488 Rho F208W (Bos taurus, UniProt P02699, F208W/S144F). Nature of the assay: Alexa488-based FRET assay, 11CR entry kinetics. The settings on record: F208W vs wt; Eyring plot. The format is binding, bovine. The essentials: as §2
For assay [9], the target named is T1, Rho I189P. Nature of the assay: Trp-based FRET assay, ATR release kinetics. The format is binding, bovine. The settings on record: I189P vs I189, TM5 single vs TM5/I189P double mutants, koff Trp. In outline:
(§3)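 ATR release runs on HEK293F-expressed, 1D4-immunopurified mutant bovine rhodopsin at 0.25–0.30 μm in 1% POPC/1% CHAPS bicelles, pH 6.0. Release is followed as recovery of Trp fluorescence (ex 295, em 330 nm), the inverse of retinal-induced quenching, integrated for 2 s every 30 s. Traces are fitted to a single exponential to give koff, reported as mean ± STD of ≥3 trials.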

Assay [10] has as its target T2, Rho T94I. As to the kind of experiment: Trp-based FRET assay, ATR release kinetics. The format is binding, bovine. In outline: as §3
Assay [11] addresses Rho A269F (Bos taurus, UniProt P02699, A269F). As to the kind of experiment: Trp-based FRET assay, ATR release kinetics. It counts as binding, bovine. In outline: as §3
Assay [12] addresses Rho F212A (Bos taurus, UniProt P02699, F212A). Nature of the assay: Trp-based FRET assay, ATR release kinetics. The format is binding, bovine. In outline: as §3

We go through two molecules from publication PMC8958324 (iScience, 2022).

In the case of `CC1=C(/C=C/C(C)=C/C=C/C(C)=C/C=O)C(C)(C)CCC1` [11CR, 11-cis-retinal], in assay [1], the “reduction of activation free energy Δ‡Gon by I189P” value came to 1.6 ± 0.3 kcal/mol. Moreover, the “regeneration with 11CR” value is “failed to regenerate” in assay [2] and “could not be regenerated” in [5]. For the same molecule, the “reduction of activation enthalpy (Δ‡H) of 11CR entry” value in [3] is 3.7 ± 1.6 kcal/mol. Further, in assay [4], the “activation barrier Δ‡Gon” value was 13.5 kcal/mol. Also, in assay [6], the “11CR entry kinetics (relative to wt)” value turned out to be 0.80 ± 0.04. For the same molecule, in assay [7], the “11CR entry kinetics normalized to the wt Rho” value was found to be 0.043 ± 0.022. For the same molecule, the “increase of activation enthalpy (Δ‡H) of 11CR entry” value in assay [8] was 4.8 ± 3.1 kcal/mol.

Consider `CC1=C(/C=C/C(C)=C/C=C/C(C)=C/C=O)C(C)(C)CCC1` [ATR, all-trans-retinal], for which the “reduction of activation free energy Δ‡Goff by I189P” value in assay [9] was found to be 1.6 ± 0.8 kcal/mol. In assay [10], the “ATR release kinetics (relative to wt)” value was 0.17 ± 0.02. Further, the “ATR exit kinetics normalized to the wt Rho” value is given as 0.91 ± 0.07 in assay [11] and 2.82 ± 1.0 in [12].
